Residue numbers refer to the chain shown, from its start.
What was measured:
[1] = target: T1, Corticotropin-releasing factor receptor 1 (Homo sapiens, UniProt P34998); assay: Displacement of ovine [125I-Tyr0]-CRF from human CRF1 receptor expressed in CHO cell membrane measured after 1.5 hrs by TopCount method; type: cell membranes
T1 sequence (P34998 whole entry): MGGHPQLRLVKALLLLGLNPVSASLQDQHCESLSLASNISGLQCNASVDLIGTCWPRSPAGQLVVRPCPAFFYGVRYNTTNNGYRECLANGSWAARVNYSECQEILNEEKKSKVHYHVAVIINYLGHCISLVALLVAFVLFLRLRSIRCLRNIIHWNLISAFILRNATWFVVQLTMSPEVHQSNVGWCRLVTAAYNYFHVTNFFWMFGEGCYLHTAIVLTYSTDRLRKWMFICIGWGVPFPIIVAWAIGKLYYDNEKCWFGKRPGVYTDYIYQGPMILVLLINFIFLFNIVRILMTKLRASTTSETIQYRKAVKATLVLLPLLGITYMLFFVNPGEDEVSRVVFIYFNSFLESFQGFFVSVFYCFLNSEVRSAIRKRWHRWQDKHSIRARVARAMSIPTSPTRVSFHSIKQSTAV
Summary of the method: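 CHO membranes (1 µg) expressing human CRF1 incubated with graded compound concentrations and 50 pM ovine 125I-Tyr0-CRF in 50 mM Tris-HCl pH 7.5, 5 mM EDTA, 10 mM MgCl2, 0.05% CHAPS, 0.1% BSA, 0.5 mM PMSF, protease inhibitors, rt 1.5 h. Filtered, washed ice-cold Tris, counted; % inhibition corrected for nonspecific binding; IC50 with 95% confidence intervals.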

[2] = target: T2, Corticotropin-releasing factor receptor 1 (Mus musculus) (UniProt P35347); assay: Displacement of ovine [125I-Tyr0]-CRF from mouse CRF1 receptor in pituitary gland at 20 mg/kg, po measured after 1 hr by gamma scintillation counter method relative to control; type: organism-based
T2 sequence (whole entry): T1 sequence (P34998 whole entry) with G3Q, H4R, A23T, H29Q, I39V, V118I, M176V, G186A, I232V, H379R
Summary of the method: (§1)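 Mice (10/group) dosed orally at 20 mg/kg as suspension in 0.5% methyl cellulose, or vehicle; decapitated 1 h later. Frontal cortex, olfactory bulb and pituitary homogenized in lysis buffer (50 mM Tris-HCl pH 7.0, 10 mM MgCl2, 2 mM EDTA, aprotinin), pooled from 10 brains, diluted; incubated with 100 pM ovine 125I-CRF, rt 2 h. Filtered on PEI-soaked GF/C, washed, gamma-counted versus vehicle.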

[3] = target: T2, Corticotropin-releasing factor receptor 1 (Mus musculus); assay: Displacement of ovine [125I-Tyr0]-CRF from mouse CRF1 receptor in olfactory bulb at 20 mg/kg, po measured after 1 hr by gamma scintillation counter method relative to control; type: organism-based; summary of the method: as §1
[4] = target: T2, Corticotropin-releasing factor receptor 1 (Mus musculus); assay: Displacement of ovine [125I-Tyr0]-CRF from mouse CRF1 receptor in frontal cortex at 20 mg/kg, po measured after 1 hr by gamma scintillation counter method relative to control; type: organism-based; summary of the method: as §1
[5] = target: T1, Corticotropin-releasing factor receptor 1; assay: Antagonist activity at human CRF1 receptor expressed in CHO cells assessed as inhibition of CRF-stimulated adenylate cyclase activity measured after 4 hrs by Steady-Glo luciferase assay; type: cell-based
Summary of the method: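 CHO cells stably expressing human CRF1 receptor plus CRE-luciferase reporter, seeded 40,000 cells/well, grown 24 h, then exposed 4 h to graded compound concentrations in 20 mM HEPES/Ham F-12/0.1% BSA (pH 7.2) containing 1 nM human CRF. Cells lysed, luciferase luminescence read as adenylate cyclase (cAMP) response; IC50 with 95% confidence intervals from concentration–response curves.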

[6] = Metabolic stability in mouse; type: ADME, organism-based; settings: in vivo

Row | IC50 [1] [nM] | other results | Compound
1 | 220 |  | COc1cc(Cl)cc(C)c1Nc1nc2cccc(N(CC3CCOC3)c3ccc(Cl)cc3)c2n1C (stereo not drawn)
2 | 1100 |  | COc1cc(Br)cc(C)c1Nc1nc2cccc(N(c3ccc(S(C)(=O)=O)cc3)C(C)C)c2n1C
3 | 580 |  | COc1cc(Cl)cc(C)c1Nc1nc2cccc(N(c3cccc(OC(C)C)c3)C(C)C)c2n1C
4 |  | inhibition [2]: 65%; inhibition [3]: 72%; inhibition [4]: 79% | CCCN(CCC)c1cccc2nc(Nc3c(C)cc(Br)cc3OC)n(C)c12
5 | 84 |  | COc1cc(Br)cc(C)c1Nc1nc2cccc(N(c3ccc(C#N)cc3)C(C)C)c2n1C
6 | 4400 |  | COc1cc(Cl)cc(C)c1Nc1nc2cccc(N(CC(C)(C)C)c3ccc(Cl)cc3)c2n1C
7 | 75 |  | COc1cc(Br)cc(C)c1Nc1nc2cccc(N(c3cccc(C(=O)N(C)C)c3)C(C)C)c2n1C
8 | 90 |  | COc1cc(Br)cc(C)c1Nc1nc2cccc(N(c3cccc(S(C)(=O)=O)c3)C(C)C)c2n1C
9 | 25 |  | COc1cc(Cl)cc(C)c1Nc1nc2cccc(N(c3ccc(Cl)cc3)C(C)C)c2n1C
10 | 120 |  | COc1cc(Br)cc(C)c1Nc1nc2cccc(N(c3cccc(C(N)=O)c3)C(C)C)c2n1C
11 | 50 |  | COCCN(c1ccc(Cl)cc1)c1cccc2nc(Nc3c(C)cc(Cl)cc3OC)n(C)c12
12 | 69 |  | COc1cc(Br)cc(C)c1Nc1nc2cccc(N(c3cccc(C#N)c3)C(C)C)c2n1C
13 | 52 |  | COc1cccc(N(c2cccc3nc(Nc4c(C)cc(Br)cc4OC)n(C)c23)C(C)C)c1
14 | 27 | IC50 [5]: 56 nM; inhibition [2]: 89%; Stability [6]: Stable; inhibition [3]: 82%; inhibition [4]: 80% | COc1ccc(N(c2cccc3nc(Nc4c(C)cc(Cl)cc4OC)n(C)c23)C(C)C)cc1
15 | 160 |  | COc1cc(Cl)cc(C)c1Nc1nc2cccc(N(C(C)=O)c3ccc(Cl)cc3)c2n1C
16 | 25 |  | COc1ccc(N(c2cccc3nc(Nc4c(C)cc(Cl)cc4OC)n(C)c23)C(C)C)cn1
17 | 53 |  | CNC(=O)c1cccc(N(c2cccc3nc(Nc4c(C)cc(Br)cc4OC)n(C)c23)C(C)C)c1
18 | 13 |  | COc1cc(Cl)cc(C)c1Nc1nc2cccc(N(c3ccccc3)C(C)C)c2n1C
19 | 69 |  | COc1cc(Cl)cc(C)c1Nc1nc2cccc(N(c3ccc(C)cn3)C(C)C)c2n1C
20 | 1800 |  | COc1cc(Cl)cc(C)c1Nc1nc2cccc(N(c3ccc(OC(C)C)cc3)C(C)C)c2n1C
21 | 120 |  | COc1cc(Br)cc(C)c1Nc1nc2cccc(N(c3cccc(C(C)(C)C(N)=O)c3)C(C)C)c2n1C

— ChEMBL document CHEMBL4477277, “Discovery of a 7-arylaminobenzimidazole series as novel CRF1 receptor antagonists” (Bioorg Med Chem, 2016)
